Results reported in ChEMBL document CHEMBL4715796, “Discovery of Chromane Containing Hepatitis C Virus (HCV) NS5A Inhibitors with Improved Potency against Resistance-Associated Variants” (J Med Chem, 2016).

Columns and labels:
[1] = system: Huh-7; assay: Inhibition of NS5A in Hepatitis C virus subtype 4a infected in human HuH7 cells assessed as reduction in viral replication by luciferase reporter gene assay; format: cell-based
How it was run: (§1)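 Transient replicon assay with GT1a-H77, GT1b-Con1 or chimeric replicons, electroporated into a Huh7-derived cell line. Percent inhibition of replication, read as a drop in luciferase signal, was calculated at each concentration to give EC90. Values are means of at least two experiments.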

[2] = system: Huh-7; assay: Inhibition of NS5A in Hepatitis C virus subtype 2b infected in human HuH7 cells assessed as reduction in viral replication by luciferase reporter gene assay; format: cell-based; how it was run: as §1
[3] = system: Huh-7; assay: Inhibition of NS5A in Hepatitis C virus subtype 3a infected in human HuH7 cells assessed as reduction in viral replication by luciferase reporter gene assay; format: cell-based; how it was run: as §1
[4] = Selectivity ratio of EC90 for inhibition of NS5A in Hepatitis C virus subtype 3a infected in human HuH7 cells assessed as reduction in viral to EC90 for inhibition of NS5A in Hepatitis C virus subtype 1a; format: cell-based
[5] = Selectivity ratio of EC90 for inhibition of NS5A in Hepatitis C virus subtype 1b infected in human HuH7 cells assessed as reduction in viral to EC90 for inhibition of NS5A in Hepatitis C virus subtype 1a; format: cell-based
How it was run: (§2)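 Fold shift calculated against the GT1a EC90, using EC90 values from the luciferase replicon assay in Huh7-derived cells.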

[6] = system: Nonstructural protein 5A (Hepatitis C virus), Q5L478 [UNDEFINED MUTATION]; assay: Inhibition of NS5A L31V mutant in Hepatitis C virus subtype 1a infected in human HuH7 cells assessed as reduction in viral replication by luciferase reporter gene assay; format: cell-based; settings: Huh-7
How it was run: (§3)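 NS5A resistance variants engineered into GT1a-H77 or GT1b-Con1 replicons. Each variant replicon is transfected transiently by electroporation into a Huh7-derived cell line. Percent inhibition is taken from the drop in luciferase signal at each compound concentration, and EC90 is calculated from these. Values are means of at least two experiments.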

[7] = system: T1, Nonstructural protein 5A (Hepatitis C virus), Q5L478 [Y93H]; assay: Inhibition of NS5A Y93H mutant in Hepatitis C virus subtype 1a infected in human HuH7 cells assessed as reduction in viral replication by luciferase reporter gene assay; format: cell-based; settings: Huh-7; how it was run: as §3
T1 sequence (whole entry): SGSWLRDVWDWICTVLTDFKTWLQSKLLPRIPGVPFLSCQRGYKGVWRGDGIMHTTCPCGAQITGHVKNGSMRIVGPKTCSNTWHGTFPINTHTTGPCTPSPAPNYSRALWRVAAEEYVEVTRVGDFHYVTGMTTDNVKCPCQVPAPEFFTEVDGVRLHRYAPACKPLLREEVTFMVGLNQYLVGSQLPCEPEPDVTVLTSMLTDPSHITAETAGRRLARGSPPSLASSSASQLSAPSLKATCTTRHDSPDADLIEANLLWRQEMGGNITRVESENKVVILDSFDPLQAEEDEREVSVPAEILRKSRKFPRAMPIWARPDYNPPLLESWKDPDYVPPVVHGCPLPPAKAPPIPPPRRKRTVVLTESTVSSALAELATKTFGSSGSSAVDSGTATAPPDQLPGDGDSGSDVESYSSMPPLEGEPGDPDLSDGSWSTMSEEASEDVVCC

[8] = system: Huh-7; assay: Inhibition of NS5A in Hepatitis C virus subtype 1b infected in human HuH7 cells assessed as reduction in viral replication by luciferase reporter gene assay; format: cell-based; how it was run: as §1
[9] = Selectivity ratio of EC90 for inhibition of NS5A L31V mutant in Hepatitis C virus subtype 1a infected in human HuH7 cells assessed as reduction in viral to EC90 for inhibition of NS5A in Hepatitis C virus subtype 1a; format: cell-based
How it was run: (§4)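 Fold shift is calculated against the GT1a EC90. The variant EC90 comes from a transient replicon assay: the NS5A variant is introduced into a GT1a-H77 or GT1b-Con1 replicon and electroporated into Huh7-derived cells. The read-out is reduced luciferase signal. EC90s are means of at least two experiments.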

[10] = Selectivity ratio of EC90 for inhibition of NS5A in Hepatitis C virus subtype 4a infected in human HuH7 cells assessed as reduction in viral to EC90 for inhibition of NS5A in Hepatitis C virus subtype 1a; format: cell-based; how it was run: as §2
[11] = Selectivity ratio of EC90 for inhibition of NS5A Y93H mutant in Hepatitis C virus subtype 1a infected in human HuH7 cells assessed as reduction in viral to EC90 for inhibition of NS5A in Hepatitis C virus subtype 1a; format: cell-based; how it was run: as §4
[12] = Selectivity ratio of EC90 for inhibition of NS5A in Hepatitis C virus subtype 2b infected in human HuH7 cells assessed as reduction in viral to EC90 for inhibition of NS5A in Hepatitis C virus subtype 1a; format: cell-based
[13] = system: Huh-7; assay: Inhibition of NS5A in Hepatitis C virus subtype 1a infected in human HuH7 cells assessed as reduction in viral replication by luciferase reporter gene assay; format: cell-based; how it was run: as §1
[14] = system: Huh-7; assay: Inhibition of NS5A in Hepatitis C virus subtype 2a infected in human HuH7 cells assessed as reduction in viral replication by luciferase reporter gene assay; format: cell-based; how it was run: as §1
[15] = Cmax in male Wistar Han rats at 10 mg/kg, po administered post overnight fasting measured upto 24 hrs by LC-MS/MS analysis; format: ADME, organism-based; design: route oral, dose 10 mg/kg, time <=24; settings: rat, in vivo
How it was run: (§5)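 Overnight-fasted male Wistar Han rats or Beagle dogs, two animals per group, 24 h study. IV in 60% PEG200 (rat 2 mg/kg, dog 1 mg/kg). PO in 10% Tween (rat 10 mg/kg, dog 5 mg/kg). Blood sampled up to 24 h, plasma separated by centrifugation, and drug measured by LC/MS. MRT reported for the IV route.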

[16] = Clearance in male Wistar Han rats at 2 mg/kg, iv administered post overnight fasting measured upto 24 hrs by LC-MS/MS analysis; format: ADME, organism-based; settings: rat, in vivo; how it was run: as §5
[17] = Half-life in male Wistar Han rats at 2 mg/kg, iv administered post overnight fasting measured upto 24 hrs by LC-MS/MS analysis; format: ADME, organism-based; settings: rat, in vivo; how it was run: as §5
[18] = Drug concentration in male Wistar Han rat at 10 mg/kg, po measured after 24 hrs by LC/MS analysis; format: ADME, organism-based; settings: in vivo, read-out: Drug uptake; how it was run: as §5
[19] = Oral bioavailability in male Wistar Han rat at 10 mg/kg post overnight fasting measured upto 24 hrs by LC-MS/MS analysis; format: ADME, organism-based; settings: in vivo; how it was run: as §5
[20] = AUC in male Wistar Han rats at 10 mg/kg, po administered post overnight fasting measured upto 24 hrs by LC-MS/MS analysis; format: ADME, organism-based; design: route oral, dose 10 mg/kg, time <=24; settings: rat, in vivo; how it was run: as §5

SMILES: COC(=O)N[C@H](C(=O)N1CCC[C@H]1c1ncc(-c2cc(F)c3c(c2)OC(c2ccc4c(c2)OCC[C@@H]4C)n2c-3cc3cc(-c4cnc([C@@H]5CCCN5C(=O)[C@@H](NC(=O)OC)C(C)C)[nH]4)ccc32)[nH]1)C(C)C (some centres not stated)
- EC90 [1]: 0.003 nM
- EC90 [2]: 0.2 nM
- EC90 [3]: 0.01 nM
- Selectivity ratio [4]: 3
- Selectivity ratio [5]: 1
- EC90 [6]: 0.01 nM
- EC90 [7]: 0.2 nM
- EC90 [8]: 0.002 nM
- Selectivity ratio [9]: 3
- Selectivity ratio [10]: 1
- Selectivity ratio [11]: 50
- Selectivity ratio [12]: 50
- EC90 [13]: 0.004 nM

SMILES: COC(=O)N[C@H](C(=O)N1CCC[C@H]1c1ncc(-c2ccc3c(c2)OC(c2ccc(-c4ccccc4)cc2)n2c-3cc3cc(-c4cnc([C@@H]5CCCN5C(=O)[C@@H](NC(=O)OC)C(C)C)[nH]4)ccc32)[nH]1)C(C)C (mixture of isomers)
- EC90 [1]: < 0.02 nM
- EC90 [2]: 2.6 nM
- EC90 [3]: < 0.2 nM
- EC90 [6]: < 2 nM
- EC90 [7]: 4.6 nM
- EC90 [8]: < 0.02 nM
- EC90 [14]: < 0.2 nM
- EC90 [13]: < 0.02 nM

SMILES: COC(=O)N[C@H](C(=O)N1CCC[C@H]1c1ncc(-c2cc(F)c3c(c2)OC(c2ccc4c(c2)OCCC4)n2c-3cc3cc(-c4cnc([C@@H]5CCCN5C(=O)[C@@H](NC(=O)OC)C(C)C)[nH]4)ccc32)[nH]1)C(C)C.O=C(O)C(F)(F)F.O=C(O)C(F)(F)F (some centres not stated)
- Cmax [15]: 86 nM
- clearance [16]: 8 mL/min/kg
- half-life [17]: 5.8 h
- concentration at 24 h [18]: 17 nM
- bioavailability [19]: 5%
- AUC at 24 h [20]: 1.35 µM·h

SMILES: COC(=O)N[C@H](C(=O)N1CCC[C@H]1c1ncc(-c2cc(F)c3c(c2)OC(c2ccc4c(c2)OC(C)(C)C4)n2c-3cc3cc(-c4cnc([C@@H]5CCCN5C(=O)[C@@H](NC(=O)OC)C(C)C)[nH]4)ccc32)[nH]1)C(C)C.O=C(O)C(F)(F)F.O=C(O)C(F)(F)F (some centres not stated)
- Cmax [15]: 58 nM
- EC90 [1]: 0.003 nM
- EC90 [2]: 0.5 nM
- EC90 [3]: 0.005 nM
- clearance [16]: 7 mL/min/kg
- Selectivity ratio [4]: 2
- Selectivity ratio [5]: 1
- half-life [17]: 8.4 h
- EC90 [6]: 0.02 nM
- EC90 [7]: 0.2 nM
- EC90 [8]: 0.004 nM
- concentration at 24 h [18]: 9 nM
- Selectivity ratio [9]: 7
- Selectivity ratio [10]: 1
- Selectivity ratio [11]: 67
- bioavailability [19]: 3%
- AUC at 24 h [20]: 0.71 µM·h
- Selectivity ratio [12]: 167
- EC90 [13]: 0.003 nM

SMILES: COC(=O)N[C@H](C(=O)N1CCC[C@H]1c1ncc(-c2cc(F)c3c(c2)OC(c2ccc4c(c2)OCC[C@H]4C)n2c-3cc3cc(-c4cnc([C@@H]5CCCN5C(=O)[C@@H](NC(=O)OC)C(C)C)[nH]4)ccc32)[nH]1)C(C)C (some centres not stated)
- EC90 [1]: 0.003 nM
- EC90 [2]: 0.2 nM
- EC90 [3]: 0.006 nM
- Selectivity ratio [4]: 2
- Selectivity ratio [5]: 1
- EC90 [6]: 0.007 nM
- EC90 [7]: 0.2 nM
- EC90 [8]: 0.002 nM
- Selectivity ratio [9]: 2
- Selectivity ratio [10]: 1
- Selectivity ratio [11]: 50
- Selectivity ratio [12]: 50
- EC90 [13]: 0.004 nM

SMILES: COC(=O)N[C@H](C(=O)N1CCC[C@H]1c1ncc(-c2ccc3c(c2)OC(c2cccc(-c4ccccc4)c2)n2c-3cc3cc(-c4cnc([C@@H]5CCCN5C(=O)[C@@H](NC(=O)OC)C(C)C)[nH]4)ccc32)[nH]1)C(C)C (mixture of isomers)
- EC90 [1]: 0.02 nM
- EC90 [2]: 3.8 nM
- EC90 [3]: 0.3 nM
- EC90 [6]: 1 nM
- EC90 [7]: 21 nM
- EC90 [8]: 0.006 nM
- EC90 [14]: 0.004 nM
- EC90 [13]: 0.005 nM
